ChEMBL document CHEMBL5236612, “Heterobivalent Inhibitors of Acetyl-CoA Carboxylase: Drug Target Residence Time and Time-Dependent Antibacterial Activity” (J Med Chem, 2022)
≈ marks a conversion by molar mass, not a printed value. Calls of active or inactive are those of the source. The rule behind the calls is not given here.

How the values were obtained:
[1] = Inhibition of Escherichia coli biotin carboxylase in presence of ATP and NADH by UV-Vis spectrophotometric assay
Escherichia coli [2] = assay: Displacement of 11-(4-(22-(2,4-dibromo-3-(2,7-diaminopyrido[2,3-d]pyrimidin-6-yl)phenoxy)-5,8,11,14,17,20-hexaoxadocos-1-yl)-1H-1,2,3-triazol-1-yl)-N-((1S)-3-(((2S)-3-methyl-1-((3R,4S)-4-methyl-2,5-dioxopyrrolidin-3-yl)-1-oxobutan-2-yl)amino)-3-oxo-1-phenylpropyl)undecanamide from Escherichia coli ACC expressed in Escherichia coli BL21(DE3) pLysS at 50 uM preincubated for 1 hr in presence of Moiramide-B followed by compound addition by LC-MS/MS method
Method in brief: (§1)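 Purified E. coli ACC (1 μM), in 100 mM HEPES pH 8.0 with 15 mM KHCO3 and 20 mM MgCl2, was held 1 h at 22 °C with equimolar heterobivalent inhibitor. Competitor was then added: 100 μM of one warhead alone, or 50 μM each of both warheads together. At timed points, aliquots were spun through G-25 gel filtration columns in 10 mM ammonium formate pH 8.0. Flow-through was denatured in 50% MeCN and bound inhibitor quantified by LC-MS/MS. Dissociation rate came from a single-exponential fit.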

Escherichia coli [3] = assay: Displacement of 11-(4-(22-(2,4-dibromo-3-(2,7-diaminopyrido[2,3-d]pyrimidin-6-yl)phenoxy)-5,8,11,14,17,20-hexaoxadocos-1-yl)-1H-1,2,3-triazol-1-yl)-N-((1S)-3-(((2S)-3-methyl-1-((3R,4S)-4-methyl-2,5-dioxopyrrolidin-3-yl)-1-oxobutan-2-yl)amino)-3-oxo-1-phenylpropyl)undecanamide from Escherichia coli ACC expressed in Escherichia coli BL21(DE3) pLysS at 100 uM preincubated for 1 hr followed by compound addition by LC-MS/MS method; method in brief: as §1
Escherichia coli [4] = assay: Antibacterial activity against acrAB knockout Escherichia coli MG1655 incubated for 24 hrs in presence of PMBN by microbroth dilution method; assay type: functional
Escherichia coli [5] = assay: Antibacterial activity against Escherichia coli harbouring TolC-deficient mutant assessed as post antibiotic effect by measuring time required for increase in 1 log10 CFU/ml of bacteria at 32 times MIC incubated for 1 hr followed by compound washout and measured for 16 hrs; assay type: functional
Escherichia coli [6] = assay: Antibacterial activity against Escherichia coli harbouring TolC-deficient mutant assessed as post antibiotic effect by measuring time required for increase in 1 log10 CFU/ml of bacteria at 16 times MIC incubated for 1 hr followed by compound washout and measured for 16 hrs; assay type: functional
[7] = Inhibition of Escherichia coli ACC expressed in Escherichia coli BL21(DE3) pLysS incubated for 45 mins in presence of ATP and acetyl coA by fluorescence polarization assay
Method in brief: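 E. coli BC (1 nM), biotinylated BCCP (2 nM) and CT (1 nM), His-tag purified then size-exclusion purified, preincubated with inhibitor in 100 mM HEPES pH 8.0, 15 mM KHCO3, 20 mM MgCl2. ADP detected by Transcreener fluorescence polarization; Morrison fit for Ki when tight binding; triplicate.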

Escherichia coli [8] = assay: Antibacterial activity against tolC knockout Escherichia coli incubated for 24 hrs in presence of PMBN by microbroth dilution method; assay type: functional
Escherichia coli [9] = assay: Antibacterial activity against Escherichia coli K12 incubated for 24 hrs by microbroth dilution method; assay type: functional
Escherichia coli [10] = assay: Displacement of 11-(4-(22-(2,4-dibromo-3-(2,7-diaminopyrido[2,3-d]pyrimidin-6-yl)phenoxy)-5,8,11,14,17,20-hexaoxadocos-1-yl)-1H-1,2,3-triazol-1-yl)-N-((1S)-3-(((2S)-3-methyl-1-((3R,4S)-4-methyl-2,5-dioxopyrrolidin-3-yl)-1-oxobutan-2-yl)amino)-3-oxo-1-phenylpropyl)undecanamide from Escherichia coli ACC expressed in Escherichia coli BL21(DE3) pLysS at 50 uM preincubated for 1 hr in presence of 6-(2,6-dibromophenyl)pyrido[2,3-d]pyrimidine-2,7-diamine followed by compound addition by LC-MS/MS method; method in brief: as §1
Escherichia coli [11] = assay: Antibacterial activity against Escherichia coli harbouring TolC-deficient mutant assessed as post antibiotic effect by measuring time required for increase in 1 log10 CFU/ml of bacteria at 8 times MIC incubated for 1 hr followed by compound washout and measured for 16 hrs; assay type: functional
Escherichia coli [12] = assay: Antibacterial activity against tolC knockout Escherichia coli incubated for 24 hrs by microbroth dilution method; assay type: functional
Escherichia coli [13] = assay: Antibacterial activity against Escherichia coli incubated for 24 hrs in presence of PMBN by microbroth dilution method; assay type: functional
Escherichia coli [14] = assay: Antibacterial activity against acrAB knockout Escherichia coli MG1655 incubated for 24 hrs by microbroth dilution method; assay type: functional
Escherichia coli [15] = assay: Synergistic antibacterial activity against Escherichia coli harbouring TolC-deficient mutant assessed as fractional inhibitory concentration index at […] in presence of PMBN; assay type: functional; conditions: dose 0.025 µM
Escherichia coli [16] = assay: Additive antibacterial activity against Escherichia coli harbouring TolC-deficient mutant assessed as fractional inhibitory concentration index; assay type: functional
Method in brief: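 Checkerboard MIC of two compounds combined against tolC-knockout E. coli, without PMBN; FIC index derived from combination MICs.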

[17] = Inhibition of Escherichia coli ACC expressed in Escherichia coli BLR(DE3) cells
[18] = Inhibition of Escherichia coli ACC incubated for 5 mins
Method in brief: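 ACC reconstituted from 1 nM BC, 2 nM biotinylated BCCP and 1 nM CT (His-tagged E. coli proteins) in 100 mM HEPES pH 8.0 with 15 mM KHCO3 and 20 mM MgCl2. Enzyme was mixed with inhibitor or DMSO, and reactions were started with 10 μM ATP and 200 μM acetyl-CoA. ADP formed was read by Transcreener fluorescence polarization after a 45 min endpoint.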

Row | Structure (SMILES) | IC50 [1] | Activity (Escherichia coli [2]) | Activity (Escherichia coli [3]) | MIC (Escherichia coli [4]) | PAE (Escherichia coli [5]) | PAE (Escherichia coli [6]) | Ki [7] | MIC (Escherichia coli [8]) | MIC (Escherichia coli [9]) | Activity (Escherichia coli [10]) | PAE (Escherichia coli [11]) | MIC (Escherichia coli [12]) | MIC (Escherichia coli [13]) | IC50 [7] | MIC (Escherichia coli [14]) | FIC (Escherichia coli [15]) | fractional inhibitory concentration index (FICI) (Escherichia coli [16]) | IC50 [17] | IC50 [18]
1 | COc1cc(Br)c(-c2cc3cnc(N)nc3nc2N)c(Br)c1 | 1200 nM |  |  |  |  |  |  |  |  |  |  |  |  |  |  |  |  |  | 
2 | CC(C)[C@H](NC(=O)C[C@H](NC(=O)CCCCCCCCCCn1cc(CCCCOCCOCCOCCOCCOCCOCCOCCOCCOCCOCCOCCOCCOc2ccc(Br)c(-c3cc4cnc(N)nc4nc3N)c2Br)nn1)c1ccccc1)C(=O)[C@@H]1C(=O)NC(=O)[C@H]1C |  | Active | inactive | 6.25 µM | 3.6 h | 2.6 h | 0.18 nM | 1.56 µM | > 25 µM | Active | 2.1 h |  |  |  |  |  |  |  | 
3 | C#CCCCCOc1ccc(Br)c(-c2cc3cnc(N)nc3nc2N)c1Br |  |  |  | 0.78 µM |  |  |  | 0.78 µM | > 25 µM |  |  | 1.56 µM (≈ 0.766 µg/mL) | 12.5 µM | ≤ 1 nM | > 25 µM |  |  |  | 
4 | CC(C)[C@H](NC(=O)C[C@H](NC(=O)CCCCCCCCCCN=[N+]=[N-])c1ccccc1)C(=O)[C@@H]1C(=O)NC(=O)[C@H]1C |  |  |  | 1.56 µM |  |  |  | 0.2 µM | > 25 µM |  |  |  | 12.5 µM | 74 nM | > 25 µM |  |  |  | 
5 | CC(C)[C@H](NC(=O)C[C@H](NC(=O)CCCCCCCCCCn1cc(CCCCOCCOCCOCCOc2ccc(Br)c(-c3cc4cnc(N)nc4nc3N)c2Br)nn1)c1ccccc1)C(=O)[C@@H]1C(=O)NC(=O)[C@H]1C |  | Active | inactive | 6.25 µM | 2.6 h | 1.2 h | 0.26 nM | 0.78 µM | > 25 µM | Active | 1 h | 3.13 µM (≈ 3.73 µg/mL) |  |  |  |  |  |  | 
6 | Nc1ncc2cc(-c3c(Br)cc(OCCO)cc3Br)c(N)nc2n1 | 730 nM |  |  |  |  |  |  |  |  |  |  |  |  |  |  |  |  |  | 
7 | CC(C)[C@H](NC(=O)C[C@H](NC(=O)CCCCCCCCCCn1cc(CCCCOCCOCCOCCOCCOCCOCCOc2ccc(Br)c(-c3cc4cnc(N)nc4nc3N)c2Br)nn1)c1ccccc1)C(=O)[C@@H]1C(=O)NC(=O)[C@H]1C |  |  |  | 3.13 µM | 3.4 h | 1.7 h | 0.25 nM | 0.39 µM | > 25 µM |  | 1.7 h |  | > 25 µM |  | > 25 µM |  |  |  | 
8 | CC(C)[C@H](NC(=O)C[C@H](NC(=O)CCCCCCCCCCn1cc(CCCCOCCOCCOCCOCCOCCOCCOCCOCCOCCOc2ccc(Br)c(-c3cc4cnc(N)nc4nc3N)c2Br)nn1)c1ccccc1)C(=O)[C@@H]1C(=O)NC(=O)[C@H]1C |  | Active | inactive | 3.13 µM | 3.4 h | 1.8 h | 0.31 nM | 0.78 µM | > 25 µM | Active | 1.2 h |  |  |  |  |  |  |  | 
9 | CC(C)[C@H](NC(=O)C[C@H](NC(=O)CCCCCCCCCCn1cc(CCCCOCCOCCOCCOCCOCCOCCOCCOCCOCCOCCOCCOCCOCCOCCOCCOc2ccc(Br)c(-c3cc4cnc(N)nc4nc3N)c2Br)nn1)c1ccccc1)C(=O)[C@@H]1C(=O)NC(=O)[C@H]1C |  | Active | inactive | 12.5 µM | 4.6 h | 3.8 h | 0.33 nM | 1.56 µM | > 25 µM | Active | 1.9 h |  |  |  |  |  |  |  | 
10 | C/C=C/C=C/C(=O)N[C@@H](CC(=O)N[C@H](C(=O)[C@@H]1C(=O)NC(=O)[C@H]1C)C(C)C)c1ccccc1 |  |  | inactive | 0.39 µM |  |  |  | 0.1 µM | > 25 µM | Active |  | 1.56 µM (≈ 0.708 µg/mL) | 3.13 µM | 4.5 nM | 25 µM (≈ 11.3 µg/mL) | 0.38 | 0.5 | 6 nM | 
11 | Nc1ncc2cc(-c3c(Br)ccc(OCCO)c3Br)c(N)nc2n1 | 550 nM |  |  |  |  |  |  |  |  |  |  |  |  |  |  |  |  |  | 
12 | CC(C)[C@H](NC(=O)C[C@H](NC(=O)CCCCCCCCCCn1cc(CCCCOc2ccc(Br)c(-c3cc4cnc(N)nc4nc3N)c2Br)nn1)c1ccccc1)C(=O)[C@@H]1C(=O)NC(=O)[C@H]1C |  | Active | inactive | 12.5 µM | 3.8 h | 2.2 h |  | 0.78 µM | > 25 µM | Active | 1.9 h |  |  | 1.81 nM |  |  |  |  | 
13 | COc1ccc(Br)c(-c2cc3cnc(N)nc3nc2N)c1Br | ≤ 250 nM |  |  |  |  |  |  |  |  |  |  |  |  |  |  |  |  |  | 
14 | Nc1ncc2cc(-c3c(Br)cccc3Br)c(N)nc2n1 |  | Active | inactive |  |  |  |  |  |  |  |  | 1.56 µM (≈ 0.616 µg/mL) |  |  |  |  | 0.5 |  | < 5 nM
